# Screens from PubChem BioAssay.
# Tn7 DDE FP: DD(E)-Tn7 binding inhibition, primary FP screen. inhibition, % at 8.3 µM. P02675. 370,000 compounds, 0.13% hits. FP displacement of FITC-Tn7 peptide from fibrin DD(E); 0% = median of compound wells per plate. AID 720508;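 active = inhibition above the mean of compounds falling within the control limits plus 3 SD of them, cut at about 14% in these data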;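 also: 0% = plate median of compound wells and 100% = 10 µM Aha-Tn7 peptide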
#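 Assay system: human fibrin DD(E) protein / Input: 2 µM fibrin DD(E) / Benchmarks: high control of 10 µM Aha-Tn7 peptide / Measured by: fluorescence polarization of the labelled Tn7 tracer / Medium: Tris buffer with calcium and detergent, pH 7.8 / Timing: 10 min compound pre-incubation, 3 h probe incubation at room temperature / Repeats: one replicate per compound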
# DDE Tn6 FP inh: disrupts Tn6 cyclic peptide binding to fibrin D-Dimer-E complex | P02675 | Fibrin DD(E) TRITC-Tn6 fluorescence polarization displacement | inhibition, % at 8.3 µM | 370,000 compounds, 0.21% hits;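 active = inhibition above a per-campaign cutoff: mean of compounds within control limits plus 3 SD, cut at about 15% in these data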;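 also: 0% = median of all compound wells on the plate and 100% = blocking peptide control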
# mABHD4 FP: inhibitors of mouse ABHD4; Q8VD66; purified mABHD4, FP-Rh probe fluorescence polarization; inhibition, % at 8.92 µM; 370,000 compounds, 0.54% hits; AID 720543;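 active = inhibition exceeding the mean over every tested compound plus 3 SD, cut at about 30% in these data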;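 also: 0% = plate median of compound wells and 100% = S159A mutant with DMSO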
# Target sequence (Q8VD66 whole entry, looked up): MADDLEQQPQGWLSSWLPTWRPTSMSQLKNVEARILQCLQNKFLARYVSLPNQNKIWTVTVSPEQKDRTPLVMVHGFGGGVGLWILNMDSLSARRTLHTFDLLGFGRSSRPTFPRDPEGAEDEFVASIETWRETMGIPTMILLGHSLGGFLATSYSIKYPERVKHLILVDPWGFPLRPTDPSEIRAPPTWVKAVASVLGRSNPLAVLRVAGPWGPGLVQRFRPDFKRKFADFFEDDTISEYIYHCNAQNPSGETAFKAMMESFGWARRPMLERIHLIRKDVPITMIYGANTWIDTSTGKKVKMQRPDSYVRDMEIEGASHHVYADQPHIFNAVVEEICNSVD
#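 Assay system: Wild-type mouse ABHD4 protein | Medium: HEPES pH 7.0 buffer, 150 mM NaCl, 0.01% Pluronic F-127 | Incubation: Enzyme–compound pre-incubation 45 min, then probe 60 min, both 25 °C | Technique: Fluorescence polarization with parallel and perpendicular emission, 525/598 nm | Evaluation: % inhibition of FP-Rh probe binding versus controls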
# HTRA1 inh: inhibitors of human serine peptidase HTRA1; AID 504803; recombinant HTRA1, FP-rhodamine activity-based probe, fluorescence polarization; Q92743; 340,000 compounds, 0.5% hits; inhibition, % at 5.96 µM; in the data active = inhibition above about 36%;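 also: 0% = enzyme with DMSO and 100% = wells lacking enzyme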
# Target sequence (Q92743 whole entry, looked up): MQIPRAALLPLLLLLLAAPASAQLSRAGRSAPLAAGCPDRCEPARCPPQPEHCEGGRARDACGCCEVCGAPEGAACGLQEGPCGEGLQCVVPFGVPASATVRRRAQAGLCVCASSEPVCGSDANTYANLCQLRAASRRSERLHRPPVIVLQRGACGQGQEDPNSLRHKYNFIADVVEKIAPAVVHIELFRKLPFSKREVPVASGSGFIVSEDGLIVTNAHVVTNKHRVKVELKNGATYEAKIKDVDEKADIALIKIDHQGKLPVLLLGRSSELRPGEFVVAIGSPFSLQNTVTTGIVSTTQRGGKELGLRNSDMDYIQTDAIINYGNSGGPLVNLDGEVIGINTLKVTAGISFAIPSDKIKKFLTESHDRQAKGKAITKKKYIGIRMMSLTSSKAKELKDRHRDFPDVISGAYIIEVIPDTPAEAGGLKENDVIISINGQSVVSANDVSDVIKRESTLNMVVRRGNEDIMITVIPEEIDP
# TCR-CD3 inh: inhibitors of human TCR-CD3 interaction | TAMRA-labeled TCR probe fluorescence, biochemical | inhibition, % at 9.4 µM | 360,000 compounds, 0.37% hits;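 also: recombinant mutant TCR 2C K166C tagged with TAMRA read by polarization; 0% = receptor in buffer alone and 100% = receptor with positive control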
# BSA probe FL: BSA probe counter-screen for TCR-CD3 inhibitors; shares compounds with TCR-CD3 inh; TAMRA-labeled BSA probe fluorescence counterscreen; inhibition, % at 9.4 µM; 1,200 compounds, 10% hits; AID 652035; in the data active = inhibition above about 23%;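 also: 0% = buffer low control and 100% = reference high control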
# TCR-CD3 conf: TCR-CD3 interaction inhibition, confirmation. shares compounds with TCR-CD3 inh. TAMRA-labeled TCR probe fluorescence binding assay. inhibition, % at 9.4 µM. 1,200 compounds, 48% hits
# DDE Tn7 confirm: confirmation of inhibitors of Tn7 binding to human fibrin DD(E); 460 compounds, 5% hits; shares compounds with Tn7 DDE FP; FP displacement of TRITC-Tn7 peptide from DD(E); 0% set at plate's compound-well median; inhibition, % at 8.3 µM; AID 720628;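 active = inhibition above the campaign cutoff, the mean of compounds within control limits plus 3 SD, cut at about 14% in these data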;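 also: 100% = median FP of high control wells holding Aha-Tn7 inhibitor peptide; displacers lower polarization since freed probe rises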
# DDE Tn7 FP ctr: DD(E)-Tn7 binding inhibition, counter-screen | shares compounds with Tn7 DDE FP | fibrin DD(E), TRITC-Tn7 probe displacement, fluorescence polarization | inhibition, % at 8.3 µM | 460 compounds, 3% hits | AID 720633;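 active = inhibition above the cutoff, the mean of compounds lying between the control bounds plus 3 SD of those compounds, cut at about 17% in these data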;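 also: 0% = median of compound sample wells and 100% = excess unlabeled Aha-Tn7 peptide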
# DDE Tn6 FP ctr: DD(E)-Tn6 binding inhibition, counter-screen | shares compounds with DDE Tn6 FP inh | Fibrin DD(E), TRITC-Tn6 fluorescence polarization displacement; 0% = median of compound wells, not DMSO | inhibition, % at 8.3 µM | 680 compounds, 2% hits;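 active = inhibition above the mean of test compounds lying between the control limits plus 3 SD of those, cut at about 14% in these data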;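 also: 0% = median of compound wells and 100% = wells with Aha-Tn7 blocking peptide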
# DDE Tn6 confirm: DD(E)-Tn6 binding inhibition, FP confirmation; shares compounds with DDE Tn6 FP inh; FP displacement of TRITC-Tn6 peptide from DD(E); 0% = per-plate median of test wells; inhibition, % at 8.3 µM; 680 compounds, 10% hits;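 active = inhibition above the mean of compounds lying within the control limits plus 3 SD, cut at about 16% in these data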;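 also: 100% = high control wells holding a competing inhibitor peptide at 10 µM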
# mABHD4 conf: ABHD4 (mouse) inhibition, FP confirmation | shares compounds with mABHD4 FP | purified mABHD4, FP-Rh probe fluorescence polarization | inhibition, % at 8.92 µM | 1,800 compounds, 55% hits;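 active = mean inhibition across replicates above the hit cutoff set in the primary screen, cut at about 30% in these data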;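 also: 0% = wild-type ABHD4 with DMSO and 100% = catalytically dead S159A mutant with DMSO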
# An asterisk follows results filed as active; nt = no result shown; + = active, no number. Most compounds without a hit are left out; they make up all but 1.3% or so of the library. Rule as the data show it, unless noted: active = inhibition above about 19%; inactive = the rest.
SMILES,Tn7 DDE FP,DDE Tn6 FP inh,mABHD4 FP,HTRA1 inh,TCR-CD3 inh,BSA probe FL,TCR-CD3 conf,DDE Tn6 FP ctr,DDE Tn6 confirm,others
CC(=O)Nc1ccc(N2C(=O)c3cccc4c(O)ccc(c34)C2=O)cc1,20.1*,4.4,23.8,34.4,54.4*,74.3*,51.8*,nt,nt,DDE Tn7 confirm=4.6;DDE Tn7 FP ctr=6.9
CN(C)/C=C1\SC(=S)N(c2ccc(Br)cc2)C1=O,7.3,35.6*,-73.3,-30.1,30.5*,90.0*,76.0*,4.1,31.6*,
COc1ccc(CCNC(=O)C(=O)NCC2OCCN2S(=O)(=O)c2ccc(OC)cc2)cc1 (stereo unspecified),-2.8,7.0,7.5,-7.1,49.1*,-2.5,6.6,nt,nt,
CCN(CC)c1ccc2nc3ccc(N)cc3[n+](-c3ccccc3)c2c1,2.3,+,10.7,22.3,123.5*,121.4*,96.7*,-0.7,93.2*,
Oc1ccc(Cc2ccccc2)c2cccnc12,2.6,6.9,18.8,nt,1.1,nt,nt,nt,nt,
O=[N+]([O-])c1ccc(O)c(/C=N/NC(=S)Nc2ccc(Cl)cc2Cl)c1,2.1,-3.6,34.6*,31.9,22.9*,-2.1,32.5*,nt,nt,mABHD4 conf=26.7
COc1ccc(N/N=C/c2c(C(=O)O)ccc3ccccc23)cc1,-2.5,-8.4,20.5,8.0,5.3,nt,nt,nt,nt,
Oc1ccc(N2CCN(c3ccnc4cc(Cl)ccc34)CC2)cc1,-9.1,-5.1,22.1,26.1,-1.9,nt,nt,nt,nt,
C[C@H](CO)N1C[C@H](C)[C@@H](CN(C)S(=O)(=O)c2cccs2)Oc2ccc(NC(=O)Nc3ccc(C(F)(F)F)cc3)cc2C1=O,9.8,51.4*,-111.5,-123.5,27.6*,8.2,19.3*,2.3,1.2,
CCCCn1c(=O)[nH]c2nc3cc(NC(C)=O)ccc3nc2c1=O,-2.7,-1.0,2.1,-3.3,-4.3,nt,nt,nt,nt,
CCOc1ccc(NC(=O)c2cc3ccccc3cc2O)cc1,1.1,-0.9,16.4,3.6,-4.5,nt,nt,nt,nt,
COc1ccc(C(=O)Oc2ccc(/C=N/NC(=O)Cc3ccc([N+](=O)[O-])cc3)cc2)cc1,8.6,1.8,7.4,0.6,-2.0,nt,nt,nt,nt,
CC(NC(=O)Nc1ccc(O)cc1)(C(F)(F)F)C(F)(F)F,-1.1,29.1*,65.9*,31.9,53.7*,4.4,0.1,-6.2,-6.7,mABHD4 conf=2.2
CCN(CC)c1ccc(/C=c2\sc3nc4ccccc4n3c2=O)c(O)c1,4.0,17.9*,24.7,-8.7,28.1*,28.0*,20.5*,1.0,8.2,
CCC(NC(=O)Nc1ccc(O)cc1)(C(F)(F)F)C(F)(F)F,-7.8,12.9,61.9*,28.3,28.4*,3.9,1.7,nt,nt,mABHD4 conf=27.8
O=c1/c(=C/c2ccc(O)c([N+](=O)[O-])c2)sc2nc3ccccc3n12,-1.2,-7.2,5.5,nt,2.4,nt,nt,nt,nt,
N#CCC(=O)Nc1ccc(C(=O)OCC(=O)Nc2ccccc2-c2ccccc2)cc1,-4.9,4.1,-5.1,nt,6.7,nt,nt,nt,nt,
CN(C)S(=O)(=O)N1C(=O)c2ccccc2C1=O,-5.0,-0.6,-4.9,4.2,-4.4,nt,nt,nt,nt,
CCN(CC)c1cccc(OCC(=O)N(C)CCC#N)c1,6.3,88.3*,63.5*,22.9,21.2*,-69.9,-25.4,8.7,10.5,mABHD4 conf=-52.7
CCCN1CCc2c(sc(NC(=O)c3ccc(S(=O)(=O)N4CCN(C(=O)OCC)CC4)cc3)c2C(N)=O)C1,-7.6,-8.8,-1.6,-5.9,-0.3,nt,nt,nt,nt,
c1coc(-c2nc(-c3ccco3)c(-c3ccco3)nc2-c2ccco2)c1,-0.8,-7.9,54.2*,74.1*,26.5*,-6.6,8.1,nt,nt,mABHD4 conf=43.3*
O=C1NC(=S)S/C1=C\C=C\c1ccc([N+](=O)[O-])o1,-7.2,-5.2,41.6*,8.4,31.7*,-1.4,28.7*,nt,nt,mABHD4 conf=27.6
COc1ccc(-c2nc3cc(C)ccn3c2NCc2ccc3c(c2)OCO3)cc1,-5.5,-1.9,-4.7,6.4,0.3,nt,nt,nt,nt,
COC(=O)C1=C(N)Oc2cc(C)n(CC3CCCO3)c(=O)c2C1c1ccccc1OC (stereo unspecified),1.4,-7.4,0.4,5.2,3.3,nt,nt,nt,nt,
O=C(N/N=C/c1cc(Cl)cc([N+](=O)[O-])c1O)C1CC1,-0.2,-5.0,15.5,10.6,21.2*,-11.0,16.6,nt,nt,
SMILES,Tn7 DDE FP,DDE Tn6 FP inh,mABHD4 FP,HTRA1 inh,TCR-CD3 inh,BSA probe FL,TCR-CD3 conf,DDE Tn6 FP ctr,DDE Tn6 confirm,others
CCCn1c(C(C)C)n[nH]c1=S,-1.1,4.4,3.2,-1.3,-0.2,nt,nt,nt,nt,
Cc1onc(-c2ccccc2Cl)c1C(=O)NCc1ccc2c(c1)cc(C)n2C,-1.7,21.7*,29.8*,23.9,34.1*,8.1,4.5,2.7,1.0,mABHD4 conf=19.4
CCOC(=O)C1=Nc2cccc3c(O)ccc1c23,45.9*,7.6,28.6,nt,84.6*,141.0*,109.7*,nt,nt,DDE Tn7 confirm=21.1*;DDE Tn7 FP ctr=11.2
CN(C)/C=C1\C=C2C(=O)c3ccccc3N2C1=O,30.4*,-0.5,7.7,29.7,39.1*,113.1*,74.3*,nt,nt,DDE Tn7 confirm=53.3*;DDE Tn7 FP ctr=23.9*
Cc1cc2nc3c(=O)[nH]c(=O)[nH]c3nc2c([N+](=O)[O-])c1N,31.2*,-5.7,18.3,28.9,24.4*,84.9*,102.8*,nt,nt,DDE Tn7 confirm=11.3;DDE Tn7 FP ctr=7.1
CCN(c1cccc(C)c1)C(C(=O)Nc1ccc(OC)cc1)c1cc2c(cc1[N+](=O)[O-])OCO2 (stereo unspecified),-2.4,-1.1,-1.8,-20.0,-1.9,nt,nt,nt,nt,
Cn1ccnc1SCC(=O)c1ccc2ccccc2c1,-2.3,-1.0,3.3,-13.5,-3.9,nt,nt,nt,nt,
